Reference: ChEMBL document CHEMBL1127410, “Dipeptide phosphonates as inhibitors of dipeptidyl peptidase IV” (J Med Chem, 1994)

How the values were obtained:
[1] = Half life for the spontaneous hydrolysis in buffer was measured; type: ADME
Outline: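 Inhibitor (0.1 mM final) in 0.05 M Tris pH 7.8 with 10% v/v Me2SO. Spontaneous hydrolysis followed as absorbance rise at 270 nm (phenoxy), 280 nm (4-chlorophenoxy) or 277 nm (4-fluorophenoxy). Half-lives from first-order plots of ln(Af − At) vs time, Af being final absorbance of monophenyl ester plus phenol.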

[2] = molecular target: Dipeptidyl peptidase 4 (Homo sapiens) (UniProt P27487)
[3] = molecular target: Cathepsin B (Homo sapiens) (UniProt P07858); test: The second order inhibition rate constant for the compound was measured against cathepsin B; NI-No inhibition after 30 min of incubation of enzyme with inhibitor
Outline: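 Cathepsin B incubated with inhibitor in 100 mM KH2PO4, 1.33 mM EDTA, 2.7 mM fresh cysteine pH 6.0, 8-9% Me2SO, 23 °C. Aliquots assayed with Z-Arg-Arg-AMC, fluorescence at ex 380/em 460 nm. kobs from ln v/v0 vs time. NI means no inhibition after 30 min.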

[4] = molecular target: Chymotrypsinogen A (Bos taurus) (UniProt P00766); test: The second order inhibition rate constant for the compound was measured against chymotrypsinogen
[5] = molecular target: T1, Neutrophil elastase (Homo sapiens) (UniProt P08246); test: The second order inhibition rate constant for the compound was measured against HLE; NI-No inhibition after 30 min of incubation of enzyme with inhibitor
T1 sequence (whole entry): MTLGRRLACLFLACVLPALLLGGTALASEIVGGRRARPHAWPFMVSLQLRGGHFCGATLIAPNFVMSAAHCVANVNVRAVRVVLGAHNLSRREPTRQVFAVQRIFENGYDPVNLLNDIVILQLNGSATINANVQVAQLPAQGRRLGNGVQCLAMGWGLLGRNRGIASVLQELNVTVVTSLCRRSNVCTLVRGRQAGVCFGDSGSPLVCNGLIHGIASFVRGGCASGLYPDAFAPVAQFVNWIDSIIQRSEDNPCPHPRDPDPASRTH

Papain (Carica papaya) = molecular target: T2, Papain (Carica papaya) (UniProt P00784); test: The second order inhibition rate constant for the compound was measured against papain; NI-No inhibition after 30 min of incubation of enzyme with inhibitor
T2 sequence (whole entry): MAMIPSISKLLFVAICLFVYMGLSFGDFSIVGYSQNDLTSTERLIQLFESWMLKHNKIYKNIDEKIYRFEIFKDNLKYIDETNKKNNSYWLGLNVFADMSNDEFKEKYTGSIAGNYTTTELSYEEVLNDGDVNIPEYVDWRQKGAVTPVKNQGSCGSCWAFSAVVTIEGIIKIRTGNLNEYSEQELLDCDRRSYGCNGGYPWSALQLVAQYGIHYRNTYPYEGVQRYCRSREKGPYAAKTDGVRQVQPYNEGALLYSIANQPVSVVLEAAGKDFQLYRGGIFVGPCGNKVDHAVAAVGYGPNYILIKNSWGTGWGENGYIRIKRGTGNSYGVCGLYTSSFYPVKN
Outline: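 Papain incubated with inhibitor in 50 mM Tris-HCl, 2 mM EDTA, 5 mM fresh cysteine pH 7.5, 8-9% Me2SO, 23 °C. Aliquots assayed with Bz-Arg-AMC, fluorescence at ex 380/em 460 nm. kobs from ln v/v0 vs time. NI means no inhibition after 30 min.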

[6] = molecular target: T3, Chymotrypsin-like elastase family member 2A (Sus scrofa) (UniProt P08419); test: The second order inhibition rate constant for the compound was measured against PPE; NI-No inhibition after 30 min of incubation of enzyme with inhibitor
T3 sequence (whole entry): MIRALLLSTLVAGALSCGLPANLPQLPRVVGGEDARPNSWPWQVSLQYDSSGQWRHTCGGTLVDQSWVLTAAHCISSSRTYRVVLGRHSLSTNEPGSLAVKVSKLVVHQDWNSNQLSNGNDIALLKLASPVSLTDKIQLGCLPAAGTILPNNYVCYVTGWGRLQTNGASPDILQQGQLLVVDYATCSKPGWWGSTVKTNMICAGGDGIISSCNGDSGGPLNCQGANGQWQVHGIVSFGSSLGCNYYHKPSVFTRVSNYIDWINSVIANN

[7] = molecular target: T4, Choline O-acetyltransferase (Rattus norvegicus) (UniProt P32738)
T4 sequence (whole entry): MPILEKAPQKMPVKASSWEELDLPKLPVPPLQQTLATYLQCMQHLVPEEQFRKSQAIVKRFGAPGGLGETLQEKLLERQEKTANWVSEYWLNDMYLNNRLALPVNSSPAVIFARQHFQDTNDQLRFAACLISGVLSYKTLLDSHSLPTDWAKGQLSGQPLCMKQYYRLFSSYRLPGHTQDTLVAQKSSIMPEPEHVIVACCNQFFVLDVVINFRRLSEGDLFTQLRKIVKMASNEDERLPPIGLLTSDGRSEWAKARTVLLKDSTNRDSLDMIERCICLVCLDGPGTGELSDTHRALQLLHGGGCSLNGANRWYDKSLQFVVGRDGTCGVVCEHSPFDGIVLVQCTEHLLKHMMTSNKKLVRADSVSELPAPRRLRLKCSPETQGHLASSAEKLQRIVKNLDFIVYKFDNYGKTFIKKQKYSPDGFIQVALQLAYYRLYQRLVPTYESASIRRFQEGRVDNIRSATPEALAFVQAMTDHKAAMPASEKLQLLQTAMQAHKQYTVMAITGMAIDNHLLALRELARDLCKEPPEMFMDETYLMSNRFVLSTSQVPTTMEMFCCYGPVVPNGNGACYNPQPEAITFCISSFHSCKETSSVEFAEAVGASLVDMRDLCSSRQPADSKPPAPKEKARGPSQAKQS

[8] = molecular target: Chymotrypsinogen A (Bos taurus) (UniProt P00766)

Chain of Dipeptidyl peptidase 4 (Homo sapiens) (P27487 whole entry, looked up): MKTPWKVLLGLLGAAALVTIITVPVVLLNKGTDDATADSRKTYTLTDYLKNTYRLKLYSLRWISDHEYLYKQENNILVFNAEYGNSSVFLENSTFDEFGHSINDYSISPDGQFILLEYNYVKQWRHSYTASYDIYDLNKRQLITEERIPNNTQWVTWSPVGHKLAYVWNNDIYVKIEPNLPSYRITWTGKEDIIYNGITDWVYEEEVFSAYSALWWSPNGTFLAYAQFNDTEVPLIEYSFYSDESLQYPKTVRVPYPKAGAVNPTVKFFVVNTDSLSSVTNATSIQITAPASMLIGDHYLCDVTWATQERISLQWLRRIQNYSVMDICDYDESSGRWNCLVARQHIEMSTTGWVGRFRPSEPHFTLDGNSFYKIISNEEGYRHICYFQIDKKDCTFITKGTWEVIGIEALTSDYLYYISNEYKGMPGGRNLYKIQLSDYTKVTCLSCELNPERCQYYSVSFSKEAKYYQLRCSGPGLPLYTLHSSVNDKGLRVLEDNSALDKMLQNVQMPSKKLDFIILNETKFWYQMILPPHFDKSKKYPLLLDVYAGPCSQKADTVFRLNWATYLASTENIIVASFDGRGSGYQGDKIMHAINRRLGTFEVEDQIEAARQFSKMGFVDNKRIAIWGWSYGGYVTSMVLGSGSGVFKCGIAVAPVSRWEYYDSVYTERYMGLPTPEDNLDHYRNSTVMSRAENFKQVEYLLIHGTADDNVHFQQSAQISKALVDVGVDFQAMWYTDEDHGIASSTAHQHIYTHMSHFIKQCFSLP

`C[C@H](N)C(=O)N1CCCCC1P(=O)(Oc1ccccc1)Oc1ccccc1` (some centres not stated) showed a half-life [1] greater than 72 h and a K obs / 1 [2] of 12.6 M⁻¹ s⁻¹.
In the case of `C[C@H](N)C(=O)N1CCCCC1P(=O)(Oc1ccc(Cl)cc1)Oc1ccc(Cl)cc1` (mixture of isomers) [listing 1 of 2 here], the “K obs / 1” value [3] is reported as “No inhibition”, the K obs / 1 [4] is reported as 18 M⁻¹ s⁻¹ and the “K obs / 1” value [5] is reported as “No inhibition”. The “K obs / 1” value (Papain (Carica papaya)) was “No inhibition”, the “K obs / 1” value [6] was “No inhibition” and the K obs / 1 [2] was 156 M⁻¹ s⁻¹.
In the case of `C[C@H](N)C(=O)N1CCC[C@H]1P(=O)(Oc1ccccc1)Oc1ccccc1.Cl`, the half-life [1] is reported as 23.1 h, the “K obs / 1” value [3] is reported as “No inhibition” and the “K obs / 1” value [5] is reported as “No inhibition”. For the same molecule, the “K obs / 1” value (Papain (Carica papaya)) was “No inhibition”, the “K obs / 1” value [6] was “No inhibition” and the “K obs / 1” value [7] was “No inhibition”. For the same molecule, the “K obs / 1” value [8] was “No inhibition” and the K obs / 1 [2] was 1.2 M⁻¹ s⁻¹.
In the case of `C[C@H](N)C(=O)N1CCCCC1P(=O)(Oc1ccc(Cl)cc1)Oc1ccc(Cl)cc1` (some centres not stated) [listing 1 of 2 here], the T1/2 [1] is reported as greater than 48 h.
`C[C@H](N)C(=O)N1CCCCC1P(=O)(Oc1ccc(Cl)cc1)Oc1ccc(Cl)cc1` (some centres not stated) [listing 2 of 2 here] gave a K obs / 1 [2] of 1300 M⁻¹ s⁻¹.
In the case of `C[C@H](N)C(=O)N1CCC[C@H]1P(=O)(Oc1ccc(Cl)cc1)Oc1ccc(Cl)cc1`, the half-life [1] is reported as 5.3 h, the “K obs / 1” value [3] is reported as “No inhibition” and the K obs / 1 [4] is reported as 26 M⁻¹ s⁻¹. The “K obs / 1” value [5] was “No inhibition”, the “K obs / 1” value (Papain (Carica papaya)) was “No inhibition” and the “K obs / 1” value [6] was “No inhibition”. It also gave a K obs / 1 [2] of 28 M⁻¹ s⁻¹.
With `Br.Br.NCCCC[C@H](N)C(=O)N1CCC[C@H]1P(=O)(Oc1ccccc1)Oc1ccccc1` the half-life [1] was 52 h and the K obs / 1 [2] was 1.7 M⁻¹ s⁻¹.
For `NCCCC[C@H](N)C(=O)N1CCCCC1P(=O)(Oc1ccccc1)Oc1ccccc1` (some centres not stated), the half-life [1] was greater than 48 h and the K obs / 1 [2] was 4.2 M⁻¹ s⁻¹.
Work on `C[C@H](N)C(=O)N1CCCCC1P(=O)(Oc1ccc(Cl)cc1)Oc1ccc(Cl)cc1` (mixture of isomers) [listing 2 of 2 here] yielded a half-life [1] of 67 h.
Work on `C[C@H](N)C(=O)N1CCCCC1P(=O)(Oc1ccc(F)cc1)Oc1ccc(F)cc1` (some centres not stated) yielded a half-life [1] of 68 h and a K obs / 1 [2] of 12 M⁻¹ s⁻¹.
